# ChEMBL document CHEMBL5335771, “Thioxanthenone-based derivatives as multitarget therapeutic leads for Alzheimer's disease” (Eur J Med Chem, 2023)
# Calls of active or inactive are those of the source. The rule behind the calls is not given here.
# Tests used:
# [1] = Cytotoxicity against mouse brain Primary embryonic cortical cell assessed as cell death at 5 uM incubated for 1 hr by propidium iodide dye based spectrofluorometric analysis relative to control; format: toxicity
# Procedure, shortened: (§1)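 Primary cortical cultures from E16.5 mouse embryo brains, trypsinized, plated on poly-D-lysine, grown in Neurobasal with glutamine, glucose, 5% horse serum and B27; compounds added at 4 DIV. Propidium iodide 30 μM; baseline F1 read 1 h after PI; ex 530/em 645 nm. Fmax after digitonin permeabilization. % death = 100×(Fn−F1)/(Fmax−F1); mean of three independent experiments.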
# [2] = Cytotoxicity against mouse brain Primary embryonic cortical cell assessed as cell death at 2.5 uM incubated for 5 hrs by propidium iodide dye based spectrofluorometric analysis relative to control; format: toxicity; procedure, shortened: as §1
# [3] = Cytotoxicity against mouse brain Primary embryonic cortical cell assessed as cell death at 2.5 uM incubated for 4 hrs by propidium iodide dye based spectrofluorometric analysis relative to control; format: toxicity; procedure, shortened: as §1
# [4] = Cytotoxicity against mouse brain Primary embryonic cortical cell assessed as cell death at 5 uM incubated for 6 hrs by propidium iodide dye based spectrofluorometric analysis relative to control; format: toxicity; procedure, shortened: as §1
# [5] = Cytotoxicity against rat Primary cerebellar granule neuron assessed as cell viability at 10 uM relative to control; format: toxicity, cell-based, Cerebellar granule neurone; details: primary cerebellar granule neurons, read-out: Activity
# [6] = Cytotoxicity against mouse brain Primary embryonic cortical cell assessed as cell death at 30 uM incubated for 3 hrs by propidium iodide dye based spectrofluorometric analysis relative to control; format: toxicity; procedure, shortened: as §1
# [7] = Cytotoxicity against mouse brain Primary embryonic cortical cell assessed as cell death at 2.5 uM incubated for 3 hrs by propidium iodide dye based spectrofluorometric analysis relative to control; format: toxicity; procedure, shortened: as §1
# Acetylcholinesterase = Acetylcholinesterase (Homo sapiens, UniProt P22303); test: Inhibition of human recombinant AChE using acetylthiocholine iodide as substrate preincubated for 20 mins followed by substrate addition by DTNB reagent based Ellman's method
# Chain of Acetylcholinesterase (P22303 whole entry): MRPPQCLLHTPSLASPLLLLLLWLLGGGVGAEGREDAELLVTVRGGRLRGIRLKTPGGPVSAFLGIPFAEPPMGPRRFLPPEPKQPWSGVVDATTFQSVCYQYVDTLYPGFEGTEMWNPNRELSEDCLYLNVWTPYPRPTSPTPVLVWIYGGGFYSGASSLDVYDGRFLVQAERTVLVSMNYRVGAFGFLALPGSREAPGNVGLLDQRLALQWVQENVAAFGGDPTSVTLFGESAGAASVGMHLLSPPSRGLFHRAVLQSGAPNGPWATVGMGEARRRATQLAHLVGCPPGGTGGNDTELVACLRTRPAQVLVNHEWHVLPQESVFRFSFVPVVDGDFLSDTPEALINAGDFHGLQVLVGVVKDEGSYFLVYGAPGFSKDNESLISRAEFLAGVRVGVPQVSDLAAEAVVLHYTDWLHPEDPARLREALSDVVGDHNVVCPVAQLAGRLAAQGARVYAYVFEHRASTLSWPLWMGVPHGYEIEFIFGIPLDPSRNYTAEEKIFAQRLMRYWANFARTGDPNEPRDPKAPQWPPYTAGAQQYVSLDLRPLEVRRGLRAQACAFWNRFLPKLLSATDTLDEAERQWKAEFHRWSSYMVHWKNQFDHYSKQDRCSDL
# [8] = Cytotoxicity against mouse brain Primary embryonic cortical cell assessed as cell death at 2.5 uM incubated for 24 hrs by propidium iodide dye based spectrofluorometric analysis relative to control; format: toxicity; procedure, shortened: as §1
# [9] = Cytotoxicity against mouse brain Primary embryonic cortical cell assessed as cell death at 5 uM incubated for 4 hrs by propidium iodide dye based spectrofluorometric analysis relative to control; format: toxicity; procedure, shortened: as §1
# Cholinesterase [10] = molecular target: Cholinesterase (Equus caballus, UniProt P81908); test: Inhibition of equine serum BChE using butyrylthiocholine iodide as substrate preincubated for 20 mins followed by substrate addition by DTNB reagent based Ellman's method; format: cell-free
# Chain of Cholinesterase (Equus caballus, UniProt P81908) (P81908 whole entry): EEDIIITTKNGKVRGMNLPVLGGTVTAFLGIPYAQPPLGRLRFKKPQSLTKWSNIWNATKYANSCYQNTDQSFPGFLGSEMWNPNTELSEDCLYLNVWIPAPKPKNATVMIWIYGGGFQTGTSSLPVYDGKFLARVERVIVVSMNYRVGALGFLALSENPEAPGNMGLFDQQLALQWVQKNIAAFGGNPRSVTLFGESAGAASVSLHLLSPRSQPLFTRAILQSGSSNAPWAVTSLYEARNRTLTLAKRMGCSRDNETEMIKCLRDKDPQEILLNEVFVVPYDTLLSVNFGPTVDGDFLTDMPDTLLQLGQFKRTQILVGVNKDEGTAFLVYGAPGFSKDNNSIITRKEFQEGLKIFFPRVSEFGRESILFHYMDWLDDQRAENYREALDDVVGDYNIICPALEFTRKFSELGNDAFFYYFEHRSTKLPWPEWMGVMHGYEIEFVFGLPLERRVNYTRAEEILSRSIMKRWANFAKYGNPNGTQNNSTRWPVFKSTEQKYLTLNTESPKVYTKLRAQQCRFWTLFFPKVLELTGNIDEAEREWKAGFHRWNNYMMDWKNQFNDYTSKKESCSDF
# [11] = Cytotoxicity against mouse brain Primary embryonic cortical cell assessed as cell death at 5 uM incubated for 3 hrs by propidium iodide dye based spectrofluorometric analysis relative to control; format: toxicity; procedure, shortened: as §1
# [12] = molecular target: Microtubule-associated protein tau (Homo sapiens, UniProt P10636); test: Inhibition of tau (unknown origin) aggregation expressed in Escherichia coli BL21 (DE3)
# Chain of Microtubule-associated protein tau (P10636 whole entry): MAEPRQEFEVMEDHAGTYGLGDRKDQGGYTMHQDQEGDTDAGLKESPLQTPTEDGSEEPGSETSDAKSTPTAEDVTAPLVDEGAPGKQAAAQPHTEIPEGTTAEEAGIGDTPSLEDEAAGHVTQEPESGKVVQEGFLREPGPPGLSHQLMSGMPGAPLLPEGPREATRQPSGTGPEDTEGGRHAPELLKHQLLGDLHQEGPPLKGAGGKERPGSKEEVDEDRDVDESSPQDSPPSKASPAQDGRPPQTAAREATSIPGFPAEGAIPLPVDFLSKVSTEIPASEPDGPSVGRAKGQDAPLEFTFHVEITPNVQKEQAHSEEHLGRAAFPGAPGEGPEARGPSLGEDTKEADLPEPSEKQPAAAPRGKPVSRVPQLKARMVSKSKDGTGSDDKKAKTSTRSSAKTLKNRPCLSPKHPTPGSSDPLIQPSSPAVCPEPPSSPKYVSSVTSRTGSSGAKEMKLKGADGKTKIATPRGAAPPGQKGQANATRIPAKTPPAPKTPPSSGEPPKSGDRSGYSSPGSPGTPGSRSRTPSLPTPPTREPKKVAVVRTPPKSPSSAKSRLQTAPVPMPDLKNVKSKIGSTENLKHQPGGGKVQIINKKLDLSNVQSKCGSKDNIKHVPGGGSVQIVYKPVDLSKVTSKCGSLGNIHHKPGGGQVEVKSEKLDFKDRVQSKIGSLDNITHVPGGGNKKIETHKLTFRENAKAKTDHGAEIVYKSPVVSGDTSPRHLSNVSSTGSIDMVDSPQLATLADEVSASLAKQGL
# Procedure, shortened: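 E. coli BL21(DE3) carrying pTARA (T7 RNA polymerase under PBAD) and pRKT42 (four-repeat tau) grown at 37 °C in M9 with 0.5% glucose, antibiotics and 250 μM ThS to OD600 0.6. […] ThS fluorescence ex 430/em 485 nm, normalized to tau-expressing cells (100%) and non-expressing cells (0%); OD600 checked for growth.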
# [13] = Cytotoxicity against mouse brain Primary embryonic cortical cell assessed as cell death at 5 uM incubated for 2 hrs by propidium iodide dye based spectrofluorometric analysis relative to control; format: toxicity; procedure, shortened: as §1
# [14] = Cytotoxicity against mouse brain Primary embryonic cortical cell assessed as cell death at 10 uM incubated for 5 hrs by propidium iodide dye based spectrofluorometric analysis relative to control; format: toxicity; procedure, shortened: as §1
# [15] = Cytotoxicity against mouse brain Primary embryonic cortical cell assessed as cell death at 30 uM incubated for 24 hrs by propidium iodide dye based spectrofluorometric analysis relative to control; format: toxicity; procedure, shortened: as §1
# [16] = Cytotoxicity against mouse brain Primary embryonic cortical cell assessed as cell death at 2.5 uM incubated for 72 hrs by propidium iodide dye based spectrofluorometric analysis relative to control; format: toxicity; procedure, shortened: as §1
# [17] = Cytotoxicity against mouse brain Primary embryonic cortical cell assessed as cell death at 10 uM incubated for 6 hrs by propidium iodide dye based spectrofluorometric analysis relative to control; format: toxicity; procedure, shortened: as §1
# Cholinesterase [18] = molecular target: Cholinesterase (Homo sapiens, UniProt P06276); test: Inhibition of human recombinant BChE using acetylthiocholine iodide as substrate at 10 uM preincubated for 20 mins followed by substrate addition by DTNB reagent based Ellman's method relative to control
# Chain of Cholinesterase (Homo sapiens, UniProt P06276) (P06276 whole entry): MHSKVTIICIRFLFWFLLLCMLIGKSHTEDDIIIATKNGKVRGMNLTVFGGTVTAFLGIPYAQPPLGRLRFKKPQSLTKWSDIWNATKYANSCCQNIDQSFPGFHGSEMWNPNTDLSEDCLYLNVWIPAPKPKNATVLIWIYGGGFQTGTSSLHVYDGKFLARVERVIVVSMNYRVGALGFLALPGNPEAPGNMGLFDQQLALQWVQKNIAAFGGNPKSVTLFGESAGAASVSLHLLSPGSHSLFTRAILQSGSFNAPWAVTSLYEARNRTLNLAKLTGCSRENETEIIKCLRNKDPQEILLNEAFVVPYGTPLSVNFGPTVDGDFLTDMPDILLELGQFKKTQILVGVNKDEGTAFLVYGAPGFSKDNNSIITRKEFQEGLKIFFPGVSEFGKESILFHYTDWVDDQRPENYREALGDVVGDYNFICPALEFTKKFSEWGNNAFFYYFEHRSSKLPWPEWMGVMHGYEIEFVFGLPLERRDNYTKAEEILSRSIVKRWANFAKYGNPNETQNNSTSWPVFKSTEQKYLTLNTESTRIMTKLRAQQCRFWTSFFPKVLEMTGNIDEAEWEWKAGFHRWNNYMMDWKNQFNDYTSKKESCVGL
# Procedure, shortened: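 Human BChE activity was read by the Ellman spectrophotometric method. Results are % inhibition at a single 10 μM inhibitor concentration. Values are means of three independent experiments.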
# [19] = Cytotoxicity against mouse brain Primary embryonic cortical cell assessed as cell death at 30 uM incubated for 6 hrs by propidium iodide dye based spectrofluorometric analysis relative to control; format: toxicity; procedure, shortened: as §1
# [20] = Cytotoxicity against mouse brain Primary embryonic cortical cell assessed as cell death at 2.5 uM incubated for 1 hr by propidium iodide dye based spectrofluorometric analysis relative to control; format: toxicity; procedure, shortened: as §1
# [21] = Cytotoxicity against mouse brain Primary embryonic cortical cell assessed as cell death at 10 uM incubated for 48 hrs by propidium iodide dye based spectrofluorometric analysis relative to control; format: toxicity; procedure, shortened: as §1
# [22] = Cytotoxicity against mouse brain Primary embryonic cortical cell assessed as cell death at 30 uM incubated for 48 hrs by propidium iodide dye based spectrofluorometric analysis relative to control; format: toxicity; procedure, shortened: as §1
# [23] = Cytotoxicity against mouse brain Primary embryonic cortical cell assessed as cell death at 30 uM incubated for 2 hrs by propidium iodide dye based spectrofluorometric analysis relative to control; format: toxicity; procedure, shortened: as §1
# [24] = Cytotoxicity against mouse brain Primary embryonic cortical cell assessed as cell death at 2.5 uM incubated for 48 hrs by propidium iodide dye based spectrofluorometric analysis relative to control; format: toxicity; procedure, shortened: as §1
# [25] = Cytotoxicity against mouse brain Primary embryonic cortical cell assessed as cell death at 10 uM incubated for 24 hrs by propidium iodide dye based spectrofluorometric analysis relative to control; format: toxicity; procedure, shortened: as §1
# [26] = Cytotoxicity against mouse brain Primary embryonic cortical cell assessed as cell death at 2.5 uM incubated for 6 hrs by propidium iodide dye based spectrofluorometric analysis relative to control; format: toxicity; procedure, shortened: as §1
# [27] = Cytotoxicity against mouse brain Primary embryonic cortical cell assessed as cell death at 10 uM incubated for 2 hrs by propidium iodide dye based spectrofluorometric analysis relative to control; format: toxicity; procedure, shortened: as §1
# [28] = Cytotoxicity against mouse brain Primary embryonic cortical cell assessed as cell death at 30 uM incubated for 72 hrs by propidium iodide dye based spectrofluorometric analysis relative to control; format: toxicity; procedure, shortened: as §1
# SH-SY5Y = test: Neuroprotective activity against okadaic acid-induced cytotoxicity in human SH-SY5Y cells assessed as increase in cell viability at 50 uM incubated for 24 hrs by MTT assay; format: functional, cell-based
# Procedure, shortened: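 SH-SY5Y cells grown in DMEM with 10% FBS and plated at 4.5×10^4 cells/well. Incubated 24 h at 37 °C, 5% CO2 with compound (0.1–50 μM) plus okadaic acid 100 nM. Viability by MTT, expressed as % of untreated cells; estradiol and PD38 as positive controls. Mean ± SD of three independent experiments; ANOVA with Dunnett's test.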
# [29] = Cytotoxicity against mouse brain Primary embryonic cortical cell assessed as cell death at 5 uM incubated for 5 hrs by propidium iodide dye based spectrofluorometric analysis relative to control; format: toxicity; procedure, shortened: as §1
# [30] = Cytotoxicity against mouse brain Primary embryonic cortical cell assessed as cell death at 30 uM incubated for 1 hr by propidium iodide dye based spectrofluorometric analysis relative to control; format: toxicity; procedure, shortened: as §1
structure (smiles),measurement,setting,value
COc1ccc2sc3c(C)ccc(NCCC4CCN(C)CC4)c3c(=O)c2c1,Activity,[1],1.6%
same,Activity,[2],23.8%
same,Activity,[3],17.4%
same,Activity,[4],41.4%
same,viability at 10 µM,[5],30%
same,Activity,[6],54.7%
same,Activity,[7],8.5%
same,IC50,Acetylcholinesterase,16100 nM
same,Activity,[8],76.2%
same,Activity,[9],25.8%
same,IC50,Cholinesterase [10],960 nM
same,Activity,[11],15.8%
same,IC50,[12],1800 nM
same,Activity,[13],7.6%
same,Activity,[14],54.4%
same,Activity,[15],86.1%
same,Activity,[16],77.8%
same,Activity,[17],55.7%
same,inhibition,Cholinesterase [18],16%
same,Activity,[19],61.9%
same,Activity,[20],2.9%
same,Activity,[21],84.1%
same,Activity,[22],88.1%
same,Activity,[23],46.5%
same,Activity,[24],81.5%
same,Activity,[25],88.5%
same,Activity,[26],29.9%
same,Activity,[27],43.5%
same,Activity,[28],89.4%
same,Activity,SH-SY5Y,inactive
same,Activity,[29],32.6%
same,Activity,[30],28.5%
